assay: Toxicity liver stage against HepG2, at 10uM; format: cell-based; set-up: test concentration 10 uM, cell line HepG2-A16-CD81EGFP; settings: human, HepG2-A16-CD81EGFP cells; read-out: INHIBITION
In short: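 Uninfected HepG2-A16-CD81EGFP cells, 3 × 10^3 per well, 1536-well, plated on prespotted compound at 10 μM final, parasite-free screening media added to match infected plates; puromycin 10 μM positive, DMSO 0.5% negative; run in parallel with 48 h PbLuc assay at 37 °C, 5% CO2; viability by CellTiter-Glo luminescence, normalized to controls.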

Compound | cytotoxicity at 10 µM [%]
CCN(CC)S(=O)(=O)c1ccc(CCC(=O)NCc2cc(C)on2)cc1 | -3.09
O=C(NCCCc1ccco1)c1cnc(N2CCOCC2)nc1 | 11
O=C(C1CC(=O)N(c2n[nH]c3cc(Br)ccc23)C1)N1CCCC1 (stereo not drawn) | -11.2
O=C(NCCC(O)c1cccs1)c1ccc(Br)o1 (stereo not drawn) | -15.2
Cn1nnc2c(N3CC(C(=O)NCCC4=CCCCC4)C3)ncnc21 | 8.41
CN(Cc1cccnc1)C1CC2(CCN(C(=O)c3cscn3)CC2)C1 | 1.02
Cn1c(C(=O)NC2CCCC2)nc2c1CCN(Cc1ccccc1)C2 | 10.3
O=c1cc(CN2CCCC2)nc2n1CCCN(Cc1ccoc1)C2 | -123
CC(NC(=O)OC(C)(C)C)c1nnc(S(=O)(=O)Cc2ccc(Cl)cc2)o1 (stereo not drawn) | -8.92
CCOc1c(Cl)cc(Cl)cc1CNCCCn1ccnc1 | -1.32
Cc1c(C(=O)O)nnn1Cc1cccc(C(F)(F)F)c1 | -2.93
CC(C)Sc1nnc(CCNC(=O)OC(C)(C)C)o1 | 14.3
CC(=O)NCCN1CCC(c2cccs2)CC1 | -22.6
CCNC(=O)c1nnn(Cc2ccccc2)c1OC | 4.62
COc1ccc(C(C)N(C)Cc2c(C(C)(C)C)[nH]c3ncccc23)cc1 (stereo not drawn) | -0.0612
CC(=O)NC1Cc2ccc(S(=O)(=O)NCCNc3ccccn3)cc2C1 (stereo not drawn) | 0.126
CC(C)c1ccc(CN[C@@H]2COC[C@H]2c2ccc(F)cc2)cc1 | -7.52
CN(C)c1ccc(CC2CCN(c3cnccn3)CC2)nn1 | 2.29
CC(C)OC(=O)[C@@H]1CCN(C(=O)c2ccccn2)[C@@H]1c1ccc(F)cc1 | 4.81
Cc1n[nH]c(C)c1CCC(=O)N[C@@H]1CCC[C@@H](Oc2ccccc2)[C@@H]1O | 3.01
CN1CCN(C(=O)C2CCN(c3cccnn3)C2)CC1 (stereo not drawn) | -32.4

Compound | cytotoxicity at 10 µM [%]
CC(C)N(Cc1ccccc1)C(=O)c1cc(C2CCCN2C)ccn1 (stereo not drawn) | -18.7
Cc1nnc2n1CCN(C(=O)c1ccc(Cn3cccc3)cc1)C2 | -2.4
CCOc1ccccc1CCNC(=O)NCC(O)c1ccsc1 (stereo not drawn) | -2.23
COCCCNC(=O)Nc1c(C)cccc1C(C)C | 2.66
CNS(=O)(=O)CC(=O)NCc1cc2c(s1)CCC(C)(C)C2 | 3.15
CC(C)CN(C(=O)Nc1cccnc1)C1CC1 | -11.3
CCN(CCNC(=O)Nc1nnc(C)s1)C(=O)OC(C)(C)C | -9.41
O=C1CCCN1CCN1CCCCC1Cn1cncn1 (stereo not drawn) | -0.225
O=C(O)c1csc(S(=O)(=O)N2CCN(Cc3ccc(Cl)cc3)CC2)c1 | 4
Cc1cc(C(=O)NC(C)CC(=O)c2cccs2)n(C)n1 (stereo not drawn) | -0.0944
COc1ncccc1CNCc1c(C(C)C)nn(C)c1N(C)C | -5.91
COc1ccc(C(C)NC(=O)Nc2nnc(C)s2)c(OC)c1 (stereo not drawn) | 9.12
COC(=O)N1CCC(NC(=O)Cn2cc(C)c3ccccc32)CC1 | -2.37
CN(Cc1ccc(Cl)s1)C(=O)COc1cccc(C(N)=O)c1 | -2.83
Cc1noc(CN(CCc2cccs2)Cc2cccc(C#N)c2)n1 | 2.27
COCCOCC(=O)Nc1cc(C)ccc1F | 3.91
CC(C)c1ccc(C(=O)N2CCOCC2CC(=O)c2ccco2)cn1 (stereo not drawn) | 6.93
CC(C)NC(=O)c1nnn(-c2cccc(F)c2)c1C1CC1 | -0.0198
Cc1cc(C)c(C(=O)N2CCOC(c3cccs3)C2)c(=O)[nH]1 (stereo not drawn) | -1.29
Cn1c(SCC(O)COCc2ccc(Cl)cc2)nnc1C1CC1 (stereo not drawn) | 14
Cc1ccc(N2CCCC(NC(=O)CCc3ccccn3)C2=O)cc1 (stereo not drawn) | -2.16

Compound | cytotoxicity at 10 µM [%]
O=C(NCCc1cccs1)N1CCCC1CCCO (stereo not drawn) | 5.82
CS(=O)(=O)CCCSc1n[nH]c(-c2ccc3c(c2)CCC3)n1 | -0.0422
O=c1[nH]nc2n1CCN(S(=O)(=O)c1ccccc1Cl)C2 | 3.61
O=C(CC(F)(F)F)NCC(O)c1ccc2ccccc2c1 (stereo not drawn) | -4.06
O=C(NCCNc1cnccn1)NCC1CCS(=O)(=O)C1 (stereo not drawn) | -1.68
COc1ccc(C(=O)CCc2nc(C3CC3)no2)cc1F | -2.89
CC(=O)N1CCCN(C(C)c2ccc(Br)cc2)CC1 (stereo not drawn) | 7.89
CN1CC(C(=O)NCc2ccc(Br)cc2F)CC1=O (stereo not drawn) | 9.01
Cc1ccn(-c2ccc(NCc3ccccc3F)nn2)n1 | 3.66
Cc1cnc(CNc2c(F)cccc2-n2cccn2)o1 | 15.6
c1cnc(N2CCOCC3(CCN(c4cnccn4)CC3)C2)nc1 | -103
COCC(=O)N1CCN(CC2CC2)c2ncccc2C1 | -100
COc1ccccc1OC1CCN(c2nc(N)nc3[nH]cnc23)CC1 | 2.94
Cc1cc(N(C)Cc2ncc[nH]2)nc(-c2cccnc2)n1 | 4.37
Cc1cc(C)n(CC2(CNC(=O)C(c3ccc(F)cc3)N(C)C)CC2)n1 (stereo not drawn) | 0.438
O=c1n(CC2CCCCO2)nc(CC2CCNCC2)n1-c1ccccc1 (stereo not drawn) | -6.66
COc1cccc(F)c1-c1nc2c([nH]1)c(C1CC1)nn2C | 0.271
COc1ccc(-n2nc(C(C)C)nc2Cn2cncn2)cc1 | 4.22
CCOc1cccc(C(=O)N2CCCn3nc(CCC(=O)O)cc3C2)c1 | -3.43
CN1CCN(C(=O)c2ccc3c(c2)nc(N2CCOCC2)n3C)CC1=O | 1.22
CC(=O)N[C@@H]1CN(Cc2nccn2C)C[C@H]1c1ccc(C)cc1 | 14.1

Compound | cytotoxicity at 10 µM [%]
CC(C)c1noc(-c2ccc(NCc3noc(C(C)C)n3)nc2)n1 | -6.49
CCc1ccc(CNC(=O)CCc2nnc(-c3ccc(C)s3)o2)nc1 | -3.65
COc1cccc(CN(C)Cc2nc3cc(C)ccc3[nH]2)c1O | 2.74
NC(=O)COc1ccc(C(=O)N2CCCC(n3ccnc3)C2)cc1 (stereo not drawn) | -13
COc1cccc2cc(CNCc3ccnc(N4CCCCC4)c3)oc12 | -0.381
COc1cccc(OCC(=O)NS(=O)(=O)c2cccnc2)c1 | -12.1
CCc1noc(CN2CCC(c3ccnn3CCO)CC2)n1 | -11
CCc1nc(CN2CCCN(C(=O)CC(F)(F)F)CC2)cs1 | -18.9
CC(C(=O)N1CCOCC1)n1cncn1 (stereo not drawn) | -1.45
Cc1nccc(C(=O)NC(COCC(C)C)c2ccco2)n1 (stereo not drawn) | -10.7
Cc1csc(C2CCCCN2C(=O)c2cc(Cl)c[nH]2)n1 (stereo not drawn) | -6.73
CCc1nnc(CNC2CCc3nc(C(C)C)nn3C2)o1 (stereo not drawn) | -20.6
Cc1cnn(CCC(=O)N2CCCC(c3ccn[nH]3)C2)c1 (stereo not drawn) | -8.25
Cc1ccc(CCC(=O)N2CCCC(n3cncn3)C2)c(C)c1 (stereo not drawn) | 1.8
Cc1noc(C(C)C)c1C(=O)NCCCOC(C)C | -9.83
O=C(C[C@@H]1COC[C@H]2CN(C(=O)c3cccnc3)C[C@@H]12)N1CCCC1 | -118
CN(C)CCO[C@H]1CN(C(=O)c2cccs2)[C@@H]2COC[C@H]12 | -3.83
O=C(c1cnccn1)N1CCCC2(CCN(Cc3cccnc3)C2)C1 (stereo not drawn) | -129
COc1ccc(CN2C[C@H]3CN(c4cncnc4)C(=O)[C@H]3C2)cc1 | 4.74
Cc1cccc(CN2C(=O)CC[C@H]3[C@@H]2CCN3CC(=O)N(C)C)n1 | -71.7

From ChEMBL document CHEMBL4513216, “Probing the Open Global Health Chemical Diversity Library for Multistage-Active Starting Points for Next-Generation Antimalarials” (ACS Infect Dis, 2020)
